Measurements published in ChEMBL document CHEMBL1132166, “Synthesis and biological evaluation of dihydrobenzofuran lignans and related compounds as potential antitumor agents that inhibit tubulin polymerization” (J Med Chem, 1999).

How the values were obtained:
[1] = test system: Panel (Carcinoma cell lines); assay: Average log GI50 value against a panel of human cancer cell lines; assay type: functional
Method in brief: (§1)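 NCI in vitro human tumor cell line screening panel; each compound tested at a minimum of five concentrations at 10-fold dilutions, highest 100 µM, over a 48 h assay. GI50 is the molar concentration giving 50% growth inhibition. TGI and LC50 were also derived, and the average log GI50 was taken across all lines tested.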

[2] = biological target: T1, Tubulin (Bos taurus, UniProt Q6B856+Q862L2+Q862F3); assay: (§2) Inhibitory activity against purified bovine brain tubulin.
Method in brief: (§3)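 Tubulin assembly: drug and tubulin were preincubated in glutamate for 15 min at 30 °C, then chilled on ice. GTP was added and assembly started by a 0→30 °C jump in a recording spectrophotometer. After 20 min, mixtures were chilled to 0 °C to confirm reversibility. IC50 was taken from inhibition of the extent of assembly across a drug concentration series (n = 3, SD).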

[3] = biological target: T1, Tubulin; assay: as §2; assay type: functional; method in brief: as §3
[4] = test system: Panel (Carcinoma cell lines); assay: The molar drug concentration required for 50% growth inhibition; assay type: functional; settings: Homo sapiens; method in brief: as §1
[5] = test system: HL-60; assay: Inhibitory activity against HL 60 cells; assay type: functional, cell-based; settings: Homo sapiens
Method in brief: (§4)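 HL-60 human leukemia cells were grown for 24 h with compound. Growth was measured as the increase in cell number from time zero, and the IC50 was taken from that growth. Mitotic arrest was scored as the fraction of cells with condensed chromosomes after 24 h at 10 µM.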

[6] = biological target: Tubulin alpha chain (Sus scrofa) (UniProt P02550); settings: Homo sapiens; 1.0 uM
Tubulin alpha chain (Sus scrofa), sequence (P02550 whole entry, looked up): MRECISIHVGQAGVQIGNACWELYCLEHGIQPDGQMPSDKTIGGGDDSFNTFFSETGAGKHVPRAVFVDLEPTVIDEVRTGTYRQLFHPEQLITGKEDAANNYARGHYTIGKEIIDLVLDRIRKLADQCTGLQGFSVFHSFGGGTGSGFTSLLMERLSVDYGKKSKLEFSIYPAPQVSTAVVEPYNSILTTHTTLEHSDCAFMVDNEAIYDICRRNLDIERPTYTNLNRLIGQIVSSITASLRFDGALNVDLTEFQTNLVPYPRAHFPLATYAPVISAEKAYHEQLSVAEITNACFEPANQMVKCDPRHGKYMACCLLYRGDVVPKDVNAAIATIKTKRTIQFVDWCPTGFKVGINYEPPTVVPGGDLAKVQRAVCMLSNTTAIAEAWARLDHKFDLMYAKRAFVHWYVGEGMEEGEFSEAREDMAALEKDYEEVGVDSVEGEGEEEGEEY

[7] = biological target: Tubulin alpha chain (Sus scrofa) (UniProt P02550); settings: Homo sapiens; 5.0 uM
[8] = test system: RPMI-8226; assay: Growth inhibitory activity determined against RPMI-8226 leukemia cell line; assay type: functional; settings: Homo sapiens; method in brief: as §1
[9] = test system: MOLT-4; assay: Growth inhibitory activity determined against MOLT-4 leukemia cell line.; assay type: functional; settings: Homo sapiens; method in brief: as §1
[10] = test system: CCRF-CEM; assay: Growth inhibitory activity determined against CCRF-CEM leukemia cell line; assay type: functional; settings: Homo sapiens; method in brief: as §1
[11] = test system: MDA-MB-4; assay: Cytotoxicity against MDA-MB-435 breast cancer cell line; assay type: functional; settings: Homo sapiens; method in brief: as §1
[12] = test system: MCF7; assay: Growth inhibitory activity determined against MCF-7/ADR-RES breast cancer cell line; assay type: functional; settings: Homo sapiens; method in brief: as §1
[13] = test system: HL-60; assay: Compound was evaluated for its effect on the growth of HL 60 human leukemia cells; assay type: functional, cell-based; method in brief: as §4
[14] = test system: Hs-578T; assay: Growth inhibitory activity determined against HS 578 T breast cancer cell line; assay type: functional; settings: Homo sapiens; method in brief: as §1
[15] = test system: MDA-N; assay: Cytotoxicity against MDA-N breast cancer cell line; assay type: functional; settings: Homo sapiens; method in brief: as §1
[16] = test system: BT-549; assay: Cytotoxicity against BT-549 breast cancer cell line; assay type: functional; settings: Homo sapiens; method in brief: as §1
[17] = test system: SR; assay: Growth inhibitory activity determined against SR leukemia cell line; assay type: functional; settings: Homo sapiens; method in brief: as §1
[18] = test system: MDA-MB-231; assay: Growth inhibitory activity determined against MDA-MB-231/ATCC breast cancer cell line; assay type: functional; settings: Homo sapiens; method in brief: as §1
[19] = test system: MCF7; assay: Growth inhibitory activity determined against MCF-7 breast cancer cell line; assay type: functional; settings: Homo sapiens; method in brief: as §1

For `COC(=O)CCc1cc(O)c2c(c1)[C@@H](C(=O)OC)[C@H](c1ccc(O)c(O)c1)O2`, the “log GI50” value [1] was -4.97.

With `COC(=O)/C=C/c1cc(OC)c2c(c1)[C@@H](C(=O)OC)[C@H](c1ccc(OC)c(OC)c1)O2` the IC50 [2] was greater than 40000 nM, the IC50 [3] was greater than 40000 nM and the GI50 [4] was 5100 nM. The IC50 [5] was 80 nM.

`COc1ccc(/C=C\c2cc(OC)c(OC)c(OC)c2)cc1O` gave an inhibition [6] of 88% and an inhibition [7] of 100%.

With `COC(=O)/C=C/c1cc(O)c2c(c1)[C@@H](C(=O)OC)[C@H](c1ccc(O)c(O)c1)O2` the GI50 [8] was 55 nM, the GI50 [1] was 288 nM and the GI50 [9] was 81 nM. It also gave a GI50 [10] of 33 nM, a GI50 [11] of less than 10 nM and a GI50 [12] of 54 nM. It also gave an IC50 [13] of 200 nM, a GI50 [14] of 45 nM and a GI50 [15] of less than 10 nM. The GI50 [16] was less than 10 nM, the GI50 [17] was 69 nM and the GI50 [4] was 300 nM. It also gave a GI50 [18] of 50 nM and a GI50 [19] of 29 nM.

In the case of `OCCCc1cc(O)c2c(c1)[C@@H](CO)[C@H](c1ccc(O)c(O)c1)O2`, the “log GI50” value [1] is reported as -4.01.

In the case of `COC(=O)/C=C/c1cc(OC)c2c(c1)[C@@H](C(=O)OC)[C@H](c1ccc(O)c(OC)c1)O2`, the IC50 [3] is reported as greater than 40000 nM and the GI50 [4] is reported as 3300 nM.
